This passage reports inhibition and EC50 results from ChEMBL document CHEMBL1148785, “Second generation tetrahydroquinoline-based protein farnesyltransferase inhibitors as antimalarials” (J Med Chem, 2007).

Assay [1] has as its system Plasmodium falciparum. The assay can be described thus: Inhibition of Plasmodium falciparum protein farnesyltransferase at 50 nM by scintillation proximity assay.
The subject of assay [2] is Plasmodium falciparum. Kind of assay: Inhibition of Plasmodium falciparum protein farnesyltransferase at 5 nM by scintillation proximity assay. A general note: In a scintillation proximity assay essentially only radioactivity close to the scintillant gives light.
The test system of assay [3] is Plasmodium falciparum. The assay can be described thus: Inhibition of Plasmodium falciparum protein farnesyltransferase at 0.5 nM by scintillation proximity assay.
Assay [4] relates to Plasmodium falciparum. Kind of assay: Antimalarial activity against Plasmodium falciparum 3D7. The class given is functional. The following applies: Plasmodium falciparum, 3D7; read-out: ED50 (the source's name). In short, it runs like this:
(§1)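 Asynchronous culture in type A+ erythrocytes at 0.5% parasitemia and 0.5% hematocrit, grown in RPMI-1640 with 20% heat-inactivated human A+ plasma. Compound was serially diluted from a top final 5 µM, with DMSO vehicle as 100% growth. Plates ran 48 h at 37 °C under 5% CO2/5% O2/90% N2, then [3H]-hypoxanthine (0.3 µCi) for 24 h. Filter-harvested counts were corrected for the uninfected-RBC background. ED50 by linear regression; duplicates averaged.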

The subject of assay [5] is Plasmodium falciparum. The assay can be described thus: Antimalarial activity against Plasmodium falciparum K1. The class given is functional. The following applies: Plasmodium falciparum, K1; read-out: ED50 (the source's name). In short, it runs like this: as §1

In general, inhibition refers to the percentage by which the read-out fell short of the control.

Bounds are passed on as bounds.

Take `Cn1cnc(S(=O)(=O)N(Cc2ccc(C#N)cc2)C2Cc3cc(C#N)ccc3N(Cc3cncn3C)C2)c1` (stereo not drawn): the inhibition in assay [1] turned out to be 96%; in assay [2], 90%; in assay [3], 54%. Further, the values for the EC50 in assay [4] and in assay [5] were 70 nM and 55 nM, respectively.

For `Cn1cnc(S(=O)(=O)N(Cc2ccc(S(C)(=O)=O)cc2)C2Cc3cc(C#N)ccc3N(Cc3cncn3C)C2)c1` (stereo not drawn), the inhibition turned out to be 100% in assay [1], 99% in assay [2] and 82% in assay [3]. Also, the EC50 in assay [4] turned out to be 6 nM; in assay [5] it was 10 nM.

`Cn1cnc(S(=O)(=O)N(CCc2cccs2)C2Cc3cc(C#N)ccc3N(Cc3cncn3C)C2)c1` (stereo not drawn): the values for the inhibition in assay [1], in assay [2] and in assay [3] were 100%, 86% and 26%, respectively. Further, the EC50 in assay [4] was 21 nM; in assay [5] it was 8.5 nM.

Turning to `Cn1cnc(S(=O)(=O)N(Cc2ccccc2C(F)(F)F)C2Cc3cc(C#N)ccc3N(Cc3cncn3C)C2)c1` (stereo not drawn), the inhibition is 99% in assay [1], 93% in assay [2] and 36% in assay [3]. Besides, the EC50 in assay [4] was found to be 71 nM; in assay [5], 75 nM.

As to `Cn1cnc(S(=O)(=O)N(Cc2cccnc2)C2Cc3cc(C#N)ccc3N(Cc3cncn3C)C2)c1` (stereo not drawn), the inhibition in assay [1] stood at 99%; in assay [2], 89%; in assay [3], 17%. Also, the EC50 in assay [4] worked out at 70 nM; in assay [5], 210 nM.

Regarding `COC(=O)N1CCC(CN(C2Cc3cc(C#N)ccc3N(Cc3cncn3C)C2)S(=O)(=O)c2cccc3ccccc23)CC1` (stereo not drawn), the inhibition in assay [1] came to 88%; in assay [2], 39%; in assay [3] it was 2%. The figures for the EC50 in assay [4] and in assay [5] were 550 nM and 1700 nM, respectively.

Consider `CC(=O)N(Cc1ccccc1F)C1Cc2cc(C#N)ccc2N(Cc2cncn2C)C1` (stereo not drawn), for which the inhibition in assay [1] was 43%; in assay [2], 1%; in assay [3], 0%. Also, the EC50 was found to be 650 nM in assay [4] and 730 nM in assay [5].

Consider `Cn1cnc(S(=O)(=O)N(CCN2CCCCC2)C2Cc3cc(C#N)ccc3N(Cc3cncn3C)C2)c1` (stereo not drawn), for which the inhibition in assay [1] stood at 93%; in assay [2] it was 62%; in assay [3] it was 9%. Moreover, the EC50 in assay [4] was determined as 200 nM; in assay [5], 300 nM.

Regarding `CN(CCCCN(C1Cc2cc(C#N)ccc2N(Cc2cncn2C)C1)S(=O)(=O)c1ccccn1)C(=O)OC(C)(C)C` (stereo not drawn), the results for the inhibition in assay [1], in assay [2] and in assay [3] were 98%, 78% and 27%, respectively. Also, the EC50 was determined as 320 nM in assay [4] and 270 nM in assay [5].

Turning to `Cc1noc(C)c1CN(C1Cc2cc(C#N)ccc2N(Cc2cncn2C)C1)S(=O)(=O)c1cn(C)cn1` (stereo not drawn), the inhibition was 100% in assay [1], 98% in assay [2] and 46% in assay [3]. Also, the EC50 is 25 nM in assay [4] and less than 20 nM in assay [5].

For `Cn1cnc(S(=O)(=O)N(CC(=O)O)C2Cc3cc(C#N)ccc3N(Cc3cncn3C)C2)c1` (stereo not drawn), the figures for the inhibition in assay [1], in assay [2] and in assay [3] were 97%, 81% and 19%, respectively. The EC50 in assay [4] came to 125 nM; in assay [5], 400 nM.

As for `CCN(CCCCN(C1Cc2cc(C#N)ccc2N(Cc2cncn2C)C1)S(=O)(=O)c1ccccn1)C(=O)OC` (stereo not drawn), the inhibition came out at 89% in assay [1], 69% in assay [2] and 26% in assay [3]. The EC50 in assay [4] was determined as 250 nM; in assay [5] it was 600 nM.

On to `Cn1cnc(CN2CC(N(CC(=O)NC(C)(C)C)S(=O)(=O)c3ccccn3)Cc3cc(-c4ccccc4)ccc32)c1` (stereo not drawn), for which the inhibition was 11% in assay [1], 6% in assay [2] and 6% in assay [3]. The EC50 was greater than 5000 nM in assay [4] and 3000 nM in assay [5].

As for `Cc1ccccc1CN(C1Cc2cc(-c3ccccc3)ccc2N(Cc2cn(C)cn2)C1)S(=O)(=O)c1cn(C)cn1` (stereo not drawn), the inhibition came out at 46% in assay [1], 0% in assay [2] and 0% in assay [3]. For the same compound, the values for the EC50 in assay [4] and in assay [5] were 2900 nM and 1800 nM, respectively.

Consider `Cn1cnc(S(=O)(=O)NC2Cc3cc(-c4ccccc4)ccc3N(Cc3cncn3C)C2)c1` (stereo not drawn), for which the inhibition in assay [1] was determined as 80%; in assay [2], 31%; in assay [3] it was 14%. For the same compound, the values for the EC50 in assay [4] and in assay [5] were 3500 nM and greater than 5000 nM, respectively.

Consider `Cn1cnc(S(=O)(=O)N(CCc2ccsc2)C2Cc3cc(C#N)ccc3N(Cc3cncn3C)C2)c1` (stereo not drawn), for which the results for the inhibition in assay [1], in assay [2] and in assay [3] were 100%, 100% and 86%, respectively. Further, the EC50 in assay [4] worked out at 6.2 nM; in assay [5] it was 4.2 nM.

Regarding `CC(C)OC(=O)N1CCC(CN(C2Cc3cc(C#N)ccc3N(Cc3cncn3C)C2)S(=O)(=O)c2ccccn2)CC1` (stereo not drawn), the results for the inhibition in assay [1], in assay [2] and in assay [3] were 97%, 36% and 90%, respectively. In addition, the EC50 in assay [4] and in assay [5] was 50 nM in each case.

`COC(=O)N1CCC(CN(C2Cc3cc(C#N)ccc3N(Cc3cncn3C)C2)S(=O)(=O)c2cc(C)cs2)CC1` (stereo not drawn): the inhibition was 99% in assay [1], 86% in assay [2] and 25% in assay [3]. The EC50 was 62 nM in assay [4] and 140 nM in assay [5].

`CCS(=O)(=O)N(Cc1ccccc1F)C1Cc2cc(C#N)ccc2N(Cc2cncn2C)C1` (stereo not drawn): the values for the inhibition in assay [1], in assay [2] and in assay [3] were 61%, 11% and 0%, respectively. Besides, the EC50 in assay [4] came out at 820 nM; in assay [5], 2100 nM.

As for `Cn1cnc(CN2CC(NS(=O)(=O)c3ccccn3)Cc3cc(-c4ccccc4)ccc32)c1` (stereo not drawn), the inhibition came to 19% in assay [1], 14% in assay [2] and 11% in assay [3]. The EC50 in assay [4] and in assay [5] was greater than 5000 nM in each case.

`COC(=O)N1CCC(CN(C2Cc3cc(C#N)ccc3N(Cc3cncn3C)C2)S(=O)(=O)c2ccc(NC(C)=O)cc2)CC1` (stereo not drawn): the inhibition in assay [1] was 65%; in assay [2], 6%; in assay [3], 0%. Also, the EC50 in assay [4] stood at 1800 nM; in assay [5], 2000 nM.

On to `COC(=O)N1CCC(CN(C2Cc3cc(C#N)ccc3N(Cc3cncn3C)C2)S(=O)(=O)c2cccc3nsnc23)CC1` (stereo not drawn), for which the inhibition in assay [1] was 98%; in assay [2], 84%; in assay [3], 20%. Further, the EC50 is 140 nM in assay [4] and 160 nM in assay [5].

On to `Cn1cncc1CN1CC(N(CC(N)=O)S(=O)(=O)c2ccccn2)Cc2cc(C#N)ccc21` (stereo not drawn), for which the results for the inhibition in assay [1] and in assay [2] were 82% and 37%, respectively. In addition, the EC50 was 1600 nM in assay [4] and 2200 nM in assay [5].

`Cn1cncc1CN1CC(N(Cc2ccc(C(F)(F)F)o2)S(=O)(=O)c2ccccn2)Cc2cc(C#N)ccc21` (stereo not drawn): the inhibition in assay [1] came to 84%; in assay [2], 39%. The EC50 in assay [4] was found to be 750 nM; in assay [5] it was 690 nM.

Take `Cn1cnc(S(=O)(=O)N(CC(=O)OC(C)(C)C)C2Cc3cc(C#N)ccc3N(Cc3cncn3Cc3ccccc3)C2)c1` (stereo not drawn): the values for the inhibition in assay [2] and in assay [3] were 45% and 22%, respectively. Also, the figures for the EC50 in assay [4] and in assay [5] were 150 nM and 140 nM, respectively.

Turning to `Cc1oncc1CN(C1Cc2cc(C#N)ccc2N(Cc2cncn2C)C1)S(=O)(=O)c1ccccn1` (stereo not drawn), the inhibition in assay [1] stood at 94%; in assay [2], 62%. Besides, the EC50 in assay [4] was 450 nM; in assay [5], 2800 nM.

As for `Cn1cncc1CN1CC(N(CCCCN2C(=O)c3ccccc3C2=O)S(=O)(=O)c2ccccn2)Cc2cc(C#N)ccc21` (stereo not drawn), the figures for the inhibition in assay [1] and in assay [2] were 92% and 63%, respectively. The EC50 is 820 nM in assay [4] and 3600 nM in assay [5].

Turning to `Cn1cncc1CN1CC(N(Cc2cccc(-n3cccn3)c2)S(=O)(=O)c2ccccn2)Cc2cc(C#N)ccc21` (stereo not drawn), the inhibition in assay [1] stood at 90%; in assay [2] it was 52%. Further, the EC50 in assay [4] and in assay [5] was 850 nM each time.

Turning to `Cc1nn(-c2ccccc2)nc1CN(C1Cc2cc(C#N)ccc2N(Cc2cncn2C)C1)S(=O)(=O)c1ccccn1` (stereo not drawn), the inhibition was 97% in assay [1] and 66% in assay [2]. The EC50 came out at 140 nM in assay [4] and 600 nM in assay [5].

As for `Cn1cnc(S(=O)(=O)N(CCN2C(=O)c3ccccc3C2=O)C2Cc3cc(C#N)ccc3N(Cc3cncn3C)C2)c1` (stereo not drawn), the inhibition in assay [1] stood at 98%; in assay [2], 97%. For the same compound, the EC50 in assay [4] is 14 nM; in assay [5], 18 nM.

On to `Cn1cncc1CN1CC(N(Cc2cccnc2)S(=O)(=O)c2ccccn2)Cc2cc(C#N)ccc21` (stereo not drawn), for which the values for the inhibition in assay [1] and in assay [2] were 95% and 89%, respectively. The values for the EC50 in assay [4] and in assay [5] were 105 nM and 490 nM, respectively.

In the case of `Cn1cncc1CN1CC(N(Cc2cccc(-n3cncn3)c2)S(=O)(=O)c2ccccn2)Cc2cc(C#N)ccc21` (stereo not drawn), the inhibition came to 53% in assay [1] and 11% in assay [2]. Besides, the figures for the EC50 in assay [4] and in assay [5] were 450 nM and 590 nM, respectively.

Consider `Cn1cnc(S(=O)(=O)N(Cc2ccc(-n3cncn3)cc2)C2Cc3cc(C#N)ccc3N(Cc3cncn3C)C2)c1` (stereo not drawn), for which the figures for the inhibition in assay [1] and in assay [2] were 93% and 54%, respectively. Further, the EC50 in assay [4] was 330 nM; in assay [5], 340 nM.

On to `Cn1cncc1CN1CC(N(Cc2ccc(Br)cc2)S(=O)(=O)c2ccccn2)Cc2cc(C#N)ccc21` (stereo not drawn), for which the inhibition in assay [1] worked out at 66%; in assay [2] it was 15%. Further, the EC50 in assay [4] is 520 nM; in assay [5], 750 nM.
